From ChEMBL document CHEMBL1124883, “Monophosphoric acid diesters of 7 beta-hydroxycholesterol and of pyrimidine nucleosides as potential antitumor agents: synthesis and preliminary evaluation of antitumor activity” (1990) come the findings set out here.

Test [1] is described as follows: The percentage of increase in life span was determined. It counts as functional, Mus musculus. A digest of the protocol: (§1)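 Krebs II ascitic carcinoma, 1 × 10^6 cells in 0.25 mL 0.9% NaCl from donor mice with 8-10-day tumors, implanted ip into female Swiss/OF1 mice (20-25 g, six per group). Drugs were given in saline, water or aqueous suspension, 0.2 mL ip daily, starting 24 or 96 h post-implant. Saline controls.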

Test [2] is described as follows: Evaluated for median survival time against Kreb II murine sarcoma cells in female Swiss/OF1 mice after ip administration of 84 uM/kg per day. Type of test: functional, Mus musculus. In outline: as §1
Test [3] in a line: Evaluated for median survival time against Kreb II murine sarcoma cells in female Swiss/OF1 mice after ip administration of 80 umol/kg per day. It counts as functional, Mus musculus. In outline:
as §1

A short description of test [4]: Evaluated for median survival time against Kreb II murine sarcoma cells in female Swiss/OF1 mice after ip administration of 80 uM/kg per day. It counts as functional, Mus musculus. A digest of the protocol: as §1
The species named for a further test is Mus musculus. Nature of the test: Complete recovery expressed as percent of animals surviving for more than 80 days was determined. Type of test: functional. In outline:
as §1

Take `CC(C)CCCC(C)[C@H]1CCC2C3C(CC[C@@]21C)[C@@]1(C)CC[C@H](O)CC1=C[C@@H]3O` (stereo in doubt; form 2) [listing 1 of 2 here]: the ILS in test [1] is on record as 180%. Moreover, in test [2], the Median survival time came out at 42 days.
`CC(C)CCCC(C)[C@H]1CC[C@H]2[C@@H]3[C@@H](O)C=C4C[C@@H](O)CC[C@]4(C)[C@H]3CC[C@]12C.O=c1ccn([C@@H]2O[C@H](CO)[C@@H](O)[C@H]2O)c(=O)[nH]1` (some centres undefined) gave a Median survival time in test [3] of 21 days. In test [1], this compound displayed an ILS of 40%.
As to `O=c1[nH]c(=O)n([C@@H]2O[C@H](CO)[C@@H](O)[C@H]2O)cc1F` [5-FLUOROURIDINE], the ILS in test [1] came to 93%. In test [4], this compound displayed a Median survival time of 29 days.
As to `CC(C)CCCC(C)[C@H]1CCC2C3C(CC[C@@]21C)[C@@]1(C)CC[C@H](O)CC1=C[C@@H]3O` (stereo in doubt; form 1), in test [3], the Median survival time was found to be 21 days. For the same compound, the ILS in test [1] was 40%.
In turn, `CC(C)CCCC(C)[C@H]1CCC2C3C(CC[C@@]21C)[C@@]1(C)CC[C@H](O)CC1=C[C@@H]3O` (stereo in doubt; form 2) [listing 2 of 2 here] had a CR in the test filed under Mus musculus of 30%.

For orientation: ILS means the gain in survival time of treated over control animals, in per cent. A low value points to little gain in survival.
